According to ChEMBL document CHEMBL1649147, “Antistaphylococcal activity of dihydrophthalazine antifolates, a family of novel antibacterial drugs” (2009):
≈ marks a conversion by molar mass, not a printed value.

Legend:
Staphylococcus aureus [1] = assay: Antibacterial activity against Tmp-susceptible Staphylococcus aureus by agar dilution method; assay type: functional
Procedure, shortened: (§1)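 MICs by agar dilution on Mueller-Hinton agar following CLSI guidelines. S. aureus ATCC 29213 and E. faecalis ATCC 29212 were run as quality controls with each set, and test-strain MICs were kept only if control MICs fell within acceptable ranges.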

[2] = test system: Staphylococcus epidermidis; assay: Antibacterial activity against coagulase-negative Staphylococcus epidermidis 051 by agar dilution method; assay type: functional; procedure, shortened: as §1
Staphylococcus aureus [3] = assay: Antibacterial activity against methicillin-susceptible, vancomycin-intermediate Staphylococcus aureus 505 after 50 passages by agar dilution method; assay type: functional
Procedure, shortened: (§2)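 Daily serial passage for up to 50 days at 35°C for 24 h in 1 ml MHB. […] Each transfer used 10 µl from the tube nearest the MIC (1–2 dilutions below) with the same turbidity as the drug-free control. […] MICs were measured by agar dilution, with changes given as log2 steps.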

Staphylococcus aureus [4] = assay: Antibacterial activity against vancomycin-resistant Staphylococcus aureus VRS1 after 15 passages by agar dilution method; assay type: functional; procedure, shortened: as §2
[5] = test system: Staphylococcus epidermidis; assay: Antibacterial activity against methicillin-resistant coagulase-negative Staphylococcus epidermidis 345 by broth macrodilution method; assay type: functional
[6] = test system: coagulase-negative staphylococci; assay: Antibacterial activity against methicillin-susceptible coagulase-negative staphylococci by agar dilution method
Staphylococcus aureus [7] = assay: Antibacterial activity against Tmp-resistant Staphylococcus aureus by agar dilution method; assay type: functional; procedure, shortened: as §1
[8] = test system: Staphylococcus epidermidis; assay: Antibacterial activity against methicillin-resistant coagulase-negative Staphylococcus epidermidis 074 by broth macrodilution method; assay type: functional
Staphylococcus aureus [9] = assay: Antibacterial activity against Staphylococcus aureus 505 assessed as change in MIC by agar dilution method after serial passages in presence of antibiotic relative to control; assay type: functional
Procedure, shortened: (§3)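 Serial passage under drug. Inoculum was ~1 × 10^6 CFU/ml from overnight MHA growth, in 1 ml MHB at 35°C for 24 h. Drug ranged from 4 log2 steps above to 3 log2 steps below the MIC. […] MIC change is given as log2 steps.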

[10] = test system: Staphylococcus epidermidis; assay: Antibacterial activity against coagulase-negative Staphylococcus epidermidis 051 after 50 passages by agar dilution method; assay type: functional; procedure, shortened: as §3
Staphylococcus aureus [11] = assay: Antibacterial activity against vancomycin-resistant Staphylococcus aureus VRS1 after 10 passages in MHB without antibiotic by agar dilution method; assay type: functional
Procedure, shortened: (§4)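 Clones from the end of drug passage were transferred 10 times in MHB without antibiotic, then retested by agar dilution. MIC change is expressed as log2 dilution steps.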

[12] = test system: Staphylococcus epidermidis; assay: Antibacterial activity against methicillin-resistant coagulase-negative Staphylococcus epidermidis 197 by broth macrodilution method; assay type: functional
Staphylococcus aureus [13] = assay: Antibacterial activity against methicillin-resistant and vancomycin-resistant Staphylococcus aureus VRS1 after 15 passages by agar dilution method; assay type: functional; procedure, shortened: as §2
Staphylococcus aureus [14] = assay: Antibacterial activity against methicillin-resistant Staphylococcus aureus 145 by broth macrodilution method; assay type: functional
[15] = test system: Staphylococcus epidermidis; assay: Antibacterial activity against methicillin-resistant coagulase-negative Staphylococcus epidermidis 197 after 50 passages by agar dilution method; assay type: functional
Procedure, shortened: (§5)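 Daily serial passage for up to 50 days at 35°C for 24 h in 1 ml MHB. Each transfer used 10 µl from the tube nearest the MIC (1–2 dilutions below) with the same turbidity as the drug-free control. MICs were measured by agar dilution, with changes given as log2 steps.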

[16] = test system: Staphylococcus epidermidis; assay: Antibacterial activity against methicillin-resistant, Linezolid non-susceptible coagulase-negative Staphylococcus epidermidis 345 after 50 passages by agar dilution method; assay type: functional; procedure, shortened: as §5
[17] = test system: Staphylococcus epidermidis; assay: Antibacterial activity against coagulase-negative Staphylococcus epidermidis 225 by agar dilution method; assay type: functional; procedure, shortened: as §1
Staphylococcus aureus [18] = assay: Antibacterial activity against Staphylococcus aureus 145 after 10 passages in MHB without antibiotic by agar dilution method; assay type: functional
Procedure, shortened: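 After drug-selective serial passage, selected clones were passaged 10 times in antibiotic-free MHB. MICs were then redetermined, and the change is expressed as log2 dilution steps.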

[19] = test system: Staphylococcus epidermidis; assay: Antibacterial activity against methicillin-resistant, vancomycin-intermediate coagulase-negative Staphylococcus epidermidis 225 after 50 passages by agar dilution method; assay type: functional; procedure, shortened: as §2
[20] = test system: Staphylococcus epidermidis; assay: Antibacterial activity against coagulase-negative Staphylococcus epidermidis 345 after 50 passages by agar dilution method; assay type: functional; procedure, shortened: as §3
Staphylococcus aureus [21] = assay: Antibacterial activity against methicillin-susceptible Staphylococcus aureus 505 by broth macrodilution method; assay type: functional
Staphylococcus aureus [22] = assay: Antibacterial activity against methicillin-resistant Staphylococcus aureus ATCC 43300 after 50 passages by agar dilution method; assay type: functional; details: ATCC43300; procedure, shortened: as §3
Staphylococcus aureus [23] = assay: Antibacterial activity against Staphylococcus aureus 145 after 37 passages by agar dilution method; assay type: functional; procedure, shortened: as §3
Staphylococcus aureus [24] = assay: Antibacterial activity against vancomycin-resistant Staphylococcus aureus VRS1 assessed as change in MIC by agar dilution method after serial passages in the absence of antibiotic relative to control; assay type: functional; procedure, shortened: as §4
[25] = test system: Staphylococcus epidermidis; assay: Antibacterial activity against coagulase-negative Staphylococcus epidermidis 225 assessed as change in MIC by agar dilution method after serial passages in presence of antibiotic relative to control; assay type: functional; procedure, shortened: as §3
[26] = test system: Staphylococcus epidermidis; assay: Antibacterial activity against coagulase-negative Staphylococcus epidermidis 345 assessed as change in MIC by agar dilution method after serial passages in presence of antibiotic relative to control; assay type: functional; procedure, shortened: as §3
[27] = test system: Staphylococcus epidermidis; assay: Antibacterial activity against methicillin-susceptible coagulase-negative Staphylococcus epidermidis 051 after 50 passages by agar dilution method; assay type: functional; procedure, shortened: as §5
Staphylococcus aureus [28] = assay: Antibacterial activity against methicillin-resistant Staphylococcus aureus 145 after 37 passages by agar dilution method; assay type: functional; procedure, shortened: as §3
[29] = test system: Staphylococcus epidermidis; assay: Antibacterial activity against methicillin-resistant, vancomycin-intermediate coagulase-negative Staphylococcus epidermidis 225 after 38 passages by agar dilution method; assay type: functional; procedure, shortened: as §2
[30] = test system: Staphylococcus epidermidis; assay: Antibacterial activity against methicillin-susceptible coagulase-negative Staphylococcus epidermidis 057 after 15 passages by agar dilution method; assay type: functional; procedure, shortened: as §2
[31] = test system: Staphylococcus epidermidis; assay: Antibacterial activity against coagulase-negative Staphylococcus epidermidis 345 after 33 passages by agar dilution method; assay type: functional; procedure, shortened: as §3
Staphylococcus aureus [32] = assay: Antibacterial activity against vancomycin-resistant Staphylococcus aureus VRS1 after 20 passages by agar dilution method; assay type: functional; procedure, shortened: as §2
Staphylococcus aureus [33] = assay: Antibacterial activity against methicillin-resistant Staphylococcus aureus 145 after 47 passages by agar dilution method; assay type: functional; procedure, shortened: as §3
Staphylococcus aureus [34] = assay: Antibacterial activity against methicillin-resistant and vancomycin-resistant Staphylococcus aureus VRS1 after 20 passages by agar dilution method; assay type: functional; procedure, shortened: as §2
[35] = test system: Staphylococcus epidermidis; assay: Antibacterial activity against methicillin-resistant, Linezolid non-susceptible coagulase-negative Staphylococcus epidermidis 345 after 33 passages by agar dilution method; assay type: functional; procedure, shortened: as §2
[36] = test system: Staphylococcus epidermidis; assay: Antibacterial activity against coagulase-negative Staphylococcus epidermidis 051 after 38 passages by agar dilution method; assay type: functional; procedure, shortened: as §3
[37] = test system: Staphylococcus epidermidis; assay: Antibacterial activity against coagulase-negative Staphylococcus epidermidis 057 after 15 passages by agar dilution method; assay type: functional; procedure, shortened: as §3
Staphylococcus aureus [38] = assay: Antibacterial activity against methicillin-resistant and vancomycin-resistant Staphylococcus aureus VRS1 after 25 passages by agar dilution method; assay type: functional; procedure, shortened: as §2
Staphylococcus aureus [39] = assay: Antibacterial activity against Staphylococcus aureus 145 after 50 passages by agar dilution method; assay type: functional; procedure, shortened: as §3
[40] = test system: Staphylococcus epidermidis; assay: Antibacterial activity against coagulase-negative Staphylococcus epidermidis 057 after 23 passages by agar dilution method; assay type: functional; procedure, shortened: as §3
[41] = test system: Staphylococcus epidermidis; assay: Antibacterial activity against methicillin-susceptible coagulase-negative Staphylococcus epidermidis 057 after 23 passages by agar dilution method; assay type: functional; procedure, shortened: as §2
Staphylococcus aureus [42] = assay: Antibacterial activity against vancomycin-resistant Staphylococcus aureus VRS1 after 25 passages by agar dilution method; assay type: functional; procedure, shortened: as §2
[43] = test system: Staphylococcus epidermidis; assay: Antibacterial activity against methicillin-resistant, vancomycin-intermediate coagulase-negative Staphylococcus epidermidis 225 after 36 passages by agar dilution method; assay type: functional; procedure, shortened: as §2

Row | SMILES | MIC50 (Staphylococcus aureus [1]) | MIC90 (Staphylococcus aureus [1]) | MIC [2] | MIC (Staphylococcus aureus [3]) | MIC [5] | MIC90 [6] | MIC50 (Staphylococcus aureus [7]) | MIC90 (Staphylococcus aureus [7]) | MIC [8] | fold change (FC) (Staphylococcus aureus [9]) | MIC (Staphylococcus aureus [11]) | MIC [12] | MIC (Staphylococcus aureus [14]) | MIC [15] | MIC [17] | MIC (Staphylococcus aureus [18]) | MIC (Staphylococcus aureus [21]) | MIC (Staphylococcus aureus [22]) | fold change (FC) (Staphylococcus aureus [24]) | fold change (FC) [25] | other results
1 | COc1ncc(C2c3ccccc3C=NN2C(=O)/C=C/c2cc(Cc3cnc(N)nc3N)cc(OC)c2OC)cn1 (stereo unspecified) | 0.03 µg/mL (≈ 0.0543 µM) | 0.03 µg/mL (≈ 0.0543 µM) | 0.25 µg/mL (≈ 0.452 µM) | 1 µg/mL (≈ 1.81 µM) | 0.06 µg/mL (≈ 0.109 µM) | 0.06 µg/mL (≈ 0.109 µM) | 0.25 µg/mL (≈ 0.452 µM) | 0.5 µg/mL (≈ 0.905 µM) | 0.06 µg/mL (≈ 0.109 µM) | 6 | 128 µg/mL (≈ 232 µM) | 0.008 µg/mL (≈ 0.0145 µM) | 0.25 µg/mL (≈ 0.452 µM) | 1 µg/mL (≈ 1.81 µM) | 0.25 µg/mL (≈ 0.452 µM) | 16 µg/mL (≈ 29 µM) | 0.03 µg/mL (≈ 0.0543 µM) | 4 µg/mL (≈ 7.24 µM) | -1 | 9 | MIC (Staphylococcus aureus [4]): > 128 µg/mL; MIC [10]: 64 µg/mL (≈ 116 µM); MIC (Staphylococcus aureus [13]): > 128 µg/mL; MIC [16]: 16 µg/mL (≈ 29 µM); MIC [19]: 128 µg/mL (≈ 232 µM); MIC [20]: 16 µg/mL (≈ 29 µM); MIC (Staphylococcus aureus [23]): > 128 µg/mL; fold change (FC) [26]: 7; MIC [27]: 64 µg/mL (≈ 116 µM); MIC (Staphylococcus aureus [28]): > 128 µg/mL
2 | COc1cc(Cc2cnc(N)nc2N)cc(/C=C/C(=O)N2N=Cc3ccccc3C2c2cnc(N(C)C)nc2)c1OC (stereo unspecified) | 0.03 µg/mL (≈ 0.053 µM) | 0.03 µg/mL (≈ 0.053 µM) | 0.125 µg/mL (≈ 0.221 µM) | 8 µg/mL (≈ 14.1 µM) | 0.06 µg/mL (≈ 0.106 µM) | 0.03 µg/mL (≈ 0.053 µM) | 0.25 µg/mL (≈ 0.442 µM) | 0.5 µg/mL (≈ 0.884 µM) | 0.06 µg/mL (≈ 0.106 µM) | 8 | > 128 µg/mL | 0.03 µg/mL (≈ 0.053 µM) | 0.25 µg/mL (≈ 0.442 µM) | 0.125 µg/mL (≈ 0.221 µM) | 0.25 µg/mL (≈ 0.442 µM) | > 128 µg/mL | 0.125 µg/mL (≈ 0.221 µM) | 1 µg/mL (≈ 1.77 µM) | 0 | 10 | MIC [29]: > 128 µg/mL; MIC [30]: > 128 µg/mL; MIC [31]: > 128 µg/mL; MIC (Staphylococcus aureus [32]): > 128 µg/mL; MIC (Staphylococcus aureus [33]): > 128 µg/mL; MIC (Staphylococcus aureus [34]): > 128 µg/mL; MIC [35]: > 128 µg/mL; MIC [36]: > 128 µg/mL; fold change (FC) [26]: 12; MIC [37]: > 128 µg/mL
3 | COc1cc(Cc2cnc(N)nc2N)cc(/C=C/C(=O)N2N=Cc3ccccc3C2c2cnc(N3CCOCC3)nc2)c1OC (stereo unspecified) | 0.03 µg/mL (≈ 0.0494 µM) | 0.06 µg/mL (≈ 0.0987 µM) | 0.5 µg/mL (≈ 0.823 µM) | 2 µg/mL (≈ 3.29 µM) | 0.125 µg/mL (≈ 0.206 µM) | 0.06 µg/mL (≈ 0.0987 µM) | 0.25 µg/mL (≈ 0.411 µM) | 0.5 µg/mL (≈ 0.823 µM) | 0.25 µg/mL (≈ 0.411 µM) | 6 | > 128 µg/mL | 0.06 µg/mL (≈ 0.0987 µM) | 0.25 µg/mL (≈ 0.411 µM) | 1 µg/mL (≈ 1.65 µM) | 0.25 µg/mL (≈ 0.411 µM) | 128 µg/mL (≈ 211 µM) | 0.03 µg/mL (≈ 0.0494 µM) | 2 µg/mL (≈ 3.29 µM) | 0 | 10 | MIC (Staphylococcus aureus [38]): > 128 µg/mL; MIC (Staphylococcus aureus [39]): 128 µg/mL (≈ 211 µM); MIC [40]: > 128 µg/mL; MIC [10]: 64 µg/mL (≈ 105 µM); MIC [41]: > 128 µg/mL; MIC [16]: 4 µg/mL (≈ 6.58 µM); MIC [20]: 4 µg/mL (≈ 6.58 µM); MIC (Staphylococcus aureus [42]): > 128 µg/mL; fold change (FC) [26]: 6; MIC [27]: 64 µg/mL (≈ 105 µM); MIC [43]: > 128 µg/mL
